Results published in ChEMBL document CHEMBL3745673, “Synthesis, antimycobacterial screening and ligand-based molecular docking studies on novel pyrrole derivatives bearing pyrazoline, isoxazole and phenyl thiourea moieties” (Eur J Med Chem, 2016).
In brackets after ≈: the same amount, converted by molar mass.

Tested on: Mycobacterium tuberculosis
Assay: Antitubercular activity against multi drug resistant Mycobacterium tuberculosis H37Rv after 5 days by microplate alamar blue assay
Format: functional
Conditions: 120 h
Summary of the method: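 Middlebrook 7H9 broth with compounds serially diluted on the plate over ten concentrations from 0.2 to 100. Sealed plates incubated 5 days at 37°C, then a fresh 1:1 mix of Alamar Blue and 10% Tween 80 was added for a further 24 h. Blue wells were scored as no growth and pink wells as growth.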

Row | Compound | MIC
1 | Cc1ccc(C)n1-c1ccccc1NC(=S)Nc1ccc([N+](=O)[O-])cc1 | 50 µg/mL (≈ 136 µM)
2 | Clc1cccc(-c2cc(-c3ccc(-n4cccc4)cc3)on2)c1Cl | 25 µg/mL (≈ 70.4 µM)
3 | COc1cccc(C2CC(c3ccc(-n4cccc4)cc3)=NN2C(C)=O)c1 (centres undefined) | 6.25 µg/mL (≈ 17.4 µM)
4 | CC[C@@H](CO)NCCN[C@@H](CC)CO [ETHAMBUTOL] | 0.5 µg/mL (≈ 2.45 µM)
5 | Clc1ccc(-c2cc(-c3ccc(-n4cccc4)cc3)on2)c(Cl)c1 | 50 µg/mL (≈ 141 µM)
6 | O=C(/C=C/c1ccccc1Cl)c1ccc(-n2cccc2)cc1 | 25 µg/mL (≈ 81.2 µM)
7 | CC(=O)N1N=C(c2ccc(-n3cccc3)cc2)CC1c1cccc(Br)c1 (centres undefined) | 50 µg/mL (≈ 122 µM)
8 | Brc1cccc(-c2cc(-c3ccc(-n4cccc4)cc3)on2)c1 | 50 µg/mL (≈ 137 µM)
9 | COc1cc(C2CC(c3cccc([N+](=O)[O-])c3)=NN2C(C)=O)cc(OC)c1OC (centres undefined) | 12.5 µg/mL (≈ 31.3 µM)
10 | O=C(/C=C/c1cccc(Oc2ccccc2)c1)c1ccc(-n2cccc2)cc1 | 25 µg/mL (≈ 68.4 µM)
11 | Cc1ccc(C)n1-c1ccccc1NC(=S)Nc1ccccc1Br | 50 µg/mL (≈ 125 µM)
12 | NC(=S)N1N=C(C/N=N/NC(=O)c2cccnc2)CC1c1ccccc1 (centres undefined) | 1.25 µg/mL (≈ 3.4 µM)
13 | Fc1ccc(-c2cc(-c3ccc(-n4cccc4)cc3)on2)cc1 | 12.5 µg/mL (≈ 41.1 µM)
14 | Brc1ccccc1-c1cc(-c2ccc(-n3cccc3)cc2)on1 | 100 µg/mL (≈ 274 µM)
15 | Cc1ccc(NC(=S)Nc2ccccc2-n2c(C)ccc2C)cc1 | 50 µg/mL (≈ 149 µM)
16 | Clc1ccccc1-c1cc(-c2ccc(-n3cccc3)cc2)on1 | 25 µg/mL (≈ 77.9 µM)
17 | Cc1ccc(C)n1-c1ccccc1NC(=S)Nc1cccc(Br)c1 | 50 µg/mL (≈ 125 µM)
18 | O=C(/C=C/c1ccccc1)c1ccc(-n2cccc2)cc1 | 50 µg/mL (≈ 183 µM)
19 | CC(=O)Nc1ccc(O)c(C2CC(c3ccc(Cl)cc3)=NN2C(=O)c2ccncc2)c1 (centres undefined) | 3.12 µg/mL (≈ 7.17 µM)
20 | O=C(/C=C/c1ccc(Cl)cc1)c1ccc(-n2cccc2)cc1 | 50 µg/mL (≈ 162 µM)

Row | Compound | MIC
21 | O=C(/C=C/c1ccco1)c1ccc(-n2cccc2)cc1 | 50 µg/mL (≈ 190 µM)
22 | c1ccc(Oc2cccc(-c3cc(-c4ccc(-n5cccc5)cc4)on3)c2)cc1 | 12.5 µg/mL (≈ 33 µM)
23 | Cc1ccc(C)n1-c1ccccc1NC(=S)Nc1ccc(Cl)c(Cl)c1 | 6.25 µg/mL (≈ 16 µM)
24 | COc1ccc(/C=C/C(=O)c2ccc(-n3cccc3)cc2)cc1 | 12.5 µg/mL (≈ 41.2 µM)
25 | O=C(/C=C/c1ccccc1Br)c1ccc(-n2cccc2)cc1 | 50 µg/mL (≈ 142 µM)
26 | CC(=O)N1N=C(c2ccc(-n3cccc3)cc2)CC1c1ccc(Cl)cc1Cl (centres undefined) | 25 µg/mL (≈ 62.8 µM)
27 | CC(=O)N1N=C(c2ccc(-n3cccc3)cc2)CC1c1cccc(Oc2ccccc2)c1 (centres undefined) | 12.5 µg/mL (≈ 29.7 µM)
28 | Cc1ccc(C)n1-c1ccccc1NC(=S)Nc1ccc(Cl)cc1 | 50 µg/mL (≈ 140 µM)
29 | O=C(/C=C/c1cccc(Br)c1)c1ccc(-n2cccc2)cc1 | 100 µg/mL (≈ 284 µM)
30 | COc1cccc(/C=C/C(=O)c2ccc(-n3cccc3)cc2)c1 | 25 µg/mL (≈ 82.4 µM)
31 | CC(C)c1ccc(/C=C/C(=O)c2ccc(-n3cccc3)cc2)cc1 | 12.5 µg/mL (≈ 39.6 µM)
32 | COc1ccccc1NC(=S)N1N=C(c2ccc(O)c(C)c2)CC1c1c(Cl)cccc1Cl (centres undefined) | 1.66 µg/mL (≈ 3.41 µM)
33 | CC(=O)N1N=C(c2ccc(-n3cccc3)cc2)CC1c1ccccc1Cl (centres undefined) | 25 µg/mL (≈ 68.7 µM)
34 | O=C(/C=C/c1cccc(Cl)c1Cl)c1ccc(-n2cccc2)cc1 | 25 µg/mL (≈ 73.1 µM)
35 | O=C(/C=C/c1ccc(F)cc1)c1ccc(-n2cccc2)cc1 | 12.5 µg/mL (≈ 42.9 µM)
36 | O=C(/C=C/c1c(Cl)cccc1Cl)c1ccc(-n2cccc2)cc1 | 25 µg/mL (≈ 73.1 µM)
37 | O=C(/C=C/c1ccccc1O)c1ccc(-n2cccc2)cc1 | 25 µg/mL (≈ 86.4 µM)
38 | Clc1ccc(-c2cc(-c3ccc(-n4cccc4)cc3)on2)cc1 | 50 µg/mL (≈ 156 µM)
39 | COc1ccc(-c2cc(-c3ccc(-n4cccc4)cc3)on2)cc1OC | 12.5 µg/mL (≈ 36.1 µM)
40 | Cc1ccc(-c2cc(-c3ccc(-n4cccc4)cc3)on2)cc1 | 12.5 µg/mL (≈ 41.6 µM)

Row | Compound | MIC
41 | CC(=O)N1N=C(c2ccc(-n3cccc3)cc2)CC1c1ccco1 (centres undefined) | 25 µg/mL (≈ 78.3 µM)
42 | c1ccc(-c2cc(-c3ccc(-n4cccc4)cc3)on2)cc1 | 100 µg/mL (≈ 349 µM)
43 | CC(=O)N1N=C(c2ccc(-n3cccc3)cc2)CC1c1ccc(F)cc1 (centres undefined) | 12.5 µg/mL (≈ 36 µM)
44 | Cc1ccc(C)n1-c1ccccc1NC(=S)Nc1cccc(Cl)c1 | 50 µg/mL (≈ 140 µM)
45 | c1coc(-c2cc(-c3ccc(-n4cccc4)cc3)on2)c1 | 25 µg/mL (≈ 90.5 µM)
46 | O=C(/C=C/c1ccc(Cl)cc1Cl)c1ccc(-n2cccc2)cc1 | 25 µg/mL (≈ 73.1 µM)
47 | CC(=O)N1N=C(c2ccc(-n3cccc3)cc2)CC1c1ccccc1Br (centres undefined) | 100 µg/mL (≈ 245 µM)
48 | COc1ccc(C2CC(c3ccc(-n4cccc4)cc3)=NN2C(C)=O)cc1OC (centres undefined) | 12.5 µg/mL (≈ 32.1 µM)
49 | Cc1ccc(C)n1-c1ccccc1NC(=S)Nc1ccc(F)cc1 | 1.6 µg/mL (≈ 4.71 µM)
50 | CC(=O)N1N=C(c2ccc(-n3cccc3)cc2)CC1c1ccc(Cl)cc1 (centres undefined) | 25 µg/mL (≈ 68.7 µM)
51 | CC(=O)N1N=C(c2ccc(-n3cccc3)cc2)CC1c1ccc(C)cc1 (centres undefined) | 6.25 µg/mL (≈ 18.2 µM)
52 | COc1ccc(/C=C/C(=O)c2ccc(-n3cccc3)cc2)cc1OC | 25 µg/mL (≈ 75 µM)
53 | CO[C@H]1/C=C/O[C@@]2(C)Oc3c(C)c(O)c4c(O)c(c(/C=N/N5CCN(C)CC5)c(O)c4c3C2=O)NC(=O)/C(C)=C\C=C\[C@H](C)[C@H](O)[C@@H](C)[C@@H](O)[C@@H](C)[C@H](OC(C)=O)[C@@H]1C [RIFAMPIN] | 0.4 µg/mL (≈ 0.486 µM)
54 | CC(=O)N1N=C(c2ccc(-n3cccc3)cc2)CC1c1ccccc1 (centres undefined) | 25 µg/mL (≈ 75.9 µM)
55 | Cc1ccc(C)n1-c1ccccc1NC(=S)Nc1ccccc1 | 50 µg/mL (≈ 156 µM)
56 | CC(=O)N1N=C(c2ccc(-n3cccc3)cc2)CC1c1cccc(Cl)c1Cl (centres undefined) | 25 µg/mL (≈ 62.8 µM)
57 | COc1ccc(C2CC(c3ccc(-n4cccc4)cc3)=NN2C(C)=O)c(OC)c1 (centres undefined) | 6.25 µg/mL (≈ 16 µM)
58 | Clc1cccc(Cl)c1-c1cc(-c2ccc(-n3cccc3)cc2)on1 | 100 µg/mL (≈ 282 µM)
59 | CC(=O)N1N=C(c2ccc(-n3cccc3)cc2)CC1c1c(Cl)cccc1Cl (centres undefined) | 25 µg/mL (≈ 62.8 µM)
